# Rows were chosen to be rich in hits. Some 2% of all compounds tested hit in one or more screens of this group.
# FLuc inhib CS = firefly luciferase enzyme inhibitors, primary screen, artefact control for luciferase-based inhibitor screens, biochemical, luminescence, ATPLite; Luciferin 4-monooxygenase (Photinus pyralis), P08659; 10 min; inhibition, % at 10 µM; hit rate 1.5% among 200,000;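 active means inhibition above about 50% when tested at 10 µM, limit read from the data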
# Target sequence (P08659 whole entry, looked up): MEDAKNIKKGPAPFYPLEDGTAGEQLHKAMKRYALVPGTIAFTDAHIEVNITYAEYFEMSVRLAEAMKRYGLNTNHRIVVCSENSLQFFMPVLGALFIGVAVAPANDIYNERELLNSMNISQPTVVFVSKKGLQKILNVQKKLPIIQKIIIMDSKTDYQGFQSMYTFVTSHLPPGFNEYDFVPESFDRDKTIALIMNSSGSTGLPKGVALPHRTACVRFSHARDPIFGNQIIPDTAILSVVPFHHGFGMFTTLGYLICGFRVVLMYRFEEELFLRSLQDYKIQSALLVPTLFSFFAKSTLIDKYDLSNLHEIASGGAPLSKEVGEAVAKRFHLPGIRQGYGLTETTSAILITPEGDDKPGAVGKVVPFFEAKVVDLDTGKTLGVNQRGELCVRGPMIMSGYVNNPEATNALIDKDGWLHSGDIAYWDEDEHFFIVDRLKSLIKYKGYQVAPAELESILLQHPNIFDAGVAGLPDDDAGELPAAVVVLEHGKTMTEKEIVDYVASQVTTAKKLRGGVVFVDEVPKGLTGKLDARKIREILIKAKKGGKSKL
# FLuc act counter = FLuc activators, initial screening, artefact control for FLuc-dependent activation tests, biochemical, ATPlite luminescence | Luciferin 4-monooxygenase (Photinus pyralis), P08659 | ATPlite luciferase biochemical, 10 min; 0 = ATP-free wells, 1 = DMSO control | activation factor at 10 µM | 200,000 tested, under 10 active;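 active means luciferase activation factor, scaled between plate controls, of at least 2 with compound at 10 µM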
#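 Material: luciferase plus luciferin reagent, cell-free. Medium: PBS buffer for ATP. Also added: ATP substrate, dispensed from a 10.24 µM working solution in PBS. Doses: test compounds dosed from 2 mM stocks in 100% DMSO. Incubation: 10 min post-reagent at room temperature. Technique: light output (luminescence). Read-out basis: luminescence gain marking luciferase activators.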
# PPC-1+TRAIL kill = compounds killing PPC-1 cancer cells with TRAIL present, primary screen, TRAIL potentiator project, ATPLite luminescence, uHTS. PPC-1 cells + TRAIL, ATPLite viability luminescence. cell killing (% activity), % at 4 µM or 5 µM. hit rate 0.41% among 220,000;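 active means cell killing above 50% in the first pass at 4 µM, then a duplicate retest at 5 µM averaging 50% or more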;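 further: plate controls were cells with TRAIL plus DMSO for no effect and medium-only wells lacking cells for full effect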
# TRAIL sens C8 = viability loss with TRAIL in NB7+C8 cells, primary screen, TRAIL sensitizer project, cell-based, ATPlite luminescence; hit rate 1% among 360,000; AID 624354, 2012; inhibition (viability loss, TRAIL sensitization), % at 10 µM;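 active means compounds causing at least 50% loss of cell viability in the single-dose screen, relative to plate controls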
# HSP90 refold inh = HSP90 inhibitors, primary screen, cell lysate, luminescence; Heat shock protein HSP 90 (rabbit reticulocyte lysate; luciferase refolding); Rabbit reticulocyte lysate, luciferase refolding luminescence, 3 h; AID 1789, 2009; hit rate 0.91% among 290,000; inhibition, % at 5.6 µM;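 active means inhibition above the screen-wide mean plus 3 SD, computed separately per campaign, cut at about 16% in these data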;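 further: 0% = DMSO wells and 100% = 60 µM geldanamycin wells; inhibitors lower the luminescence because luciferase stays unfolded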
# PPC1 cytotox = cytotoxicity in PPC-1 cells, confirmation, cytotoxicity control for TRAIL apoptosis potentiator project, cell-based, ATP content luminescence. shares compounds with PPC-1+TRAIL kill. PPC-1 viability, ATPlite luminescence, overnight. cytotoxicity, % at 5 µM. hit rate 50% among 1,200;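 active means reconfirmed compounds whose average cytotoxicity reaches 50% or more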;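 further: 0% = DMSO-treated cells and 100% = wells holding medium but no cells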
# * marks the source's active call; other numbers are inactive results; x = no result shown.
SMILES,FLuc inhib CS,FLuc act counter,PPC-1+TRAIL kill,TRAIL sens C8,HSP90 refold inh,PPC1 cytotox
CS(=O)(=O)N(CC(=O)N1CCCC1)c1ccccc1Br,x,x,x,-9,1,x
CN(CC(=O)Nc1ccc(Cl)c(Cl)c1)C1CCCCC1,x,x,x,5,-4,x
COc1ccc(-c2cc(C(=O)N/N=C(\C)c3cccnc3)c3ccccc3n2)c(OC)c1,x,x,x,13,4,x
COc1ccccc1-n1c(C)cc(/C=C2/C(=N)N3C(=NC2=O)SN=C3S(C)(=O)=O)c1C,87*,0.1,47,58*,15,55*
O=c1[nH]c(=S)[nH]c2c1C(c1ccc(Cl)cc1)OC(C1CCCCC1)C2 (stereo unspecified),x,x,x,15,x,x
C/C(=N/NC(=O)c1cccs1)c1c(C)[nH]n(-c2nc3ccccc3s2)c1=O,93*,0.1,77*,89*,16,75*
O=C(Nc1sc2c(c1C(=O)O)CCC2)c1ccccc1,23,0.8,-6,6,0,x
O=C(Nc1nnc([C@H]2C[C@H](O)[C@@H](CO)O2)s1)Nc1ccccc1Oc1ccccc1,x,x,x,2,x,x
CCOC(=O)C1=CCN(S(C)(=O)=O)C1c1ccc(C)cc1 (stereo unspecified),x,x,x,4,x,x
COc1ccc(C=Cc2ccc3ccccc3n2)c(OC)c1,x,x,x,70*,x,x
NC(=O)c1ccsc1NC(=O)c1cccs1,x,x,x,14,2,x
CC1CCCCC1NC(=O)CCNS(=O)(=O)c1cc(Br)cnc1N (stereo unspecified),x,x,x,-9,-6,x
O=C1CSC(=Nc2cccc(Cl)c2Cl)N1,x,x,x,2,-5,x
O=C(N/C=C/c1ccccc1)c1ccccc1,x,x,x,30,x,x
Nc1c(-c2ccccc2)cnc2cc(-c3ccccc3)nn12,86*,0.1,53*,65*,-2,60*
O=C1c2ccccc2C(=O)C1c1ccncc1,80*,0.2,59*,57*,15,58*
O=[N+]([O-])c1ccc(N/N=C/c2sc(N3CCOCC3)nc2-c2ccccc2)c(S(=O)(=O)Nc2ccc(Cl)cc2)c1,4,1,35,10,7,40
O=C(C(=O)N1CCC(Cc2ccccc2)CC1)c1cccc(Br)c1,x,x,x,-6,x,x
Cc1cc(=O)[nH]c(N2CCN(c3ccc(Cl)cc3)CC2)n1,x,x,x,-4,-2,x
COc1ccc(/C=C2\SC(N3CCCCC3)=NC2=O)cc1,x,x,x,8,-2,x
Cc1ccc(NC(=O)CCC(=O)NNC(=O)c2ccccc2[N+](=O)[O-])c(C)c1,-6,1.1,-10,-2,0,-7
CC(=O)c1cccc(NC(=O)CCC(=O)Oc2ccc(C)cc2)c1,x,x,x,-5,-3,x
Cc1cc(/C=C2/C(=O)NN(c3ccccc3)C2=O)c(C)n1-c1cccc(O)c1,94*,0.1,81*,85*,14,83*
COCCn1c(N)c(C(=O)NCC2CCCO2)c2nc3ccccc3nc21 (stereo unspecified),-4,1,20,-2,5,x
COc1cc(/C=N\NC(=O)CC#N)ccc1OC/C=C/c1ccccc1,x,x,x,18,0,x
SMILES,FLuc inhib CS,FLuc act counter,PPC-1+TRAIL kill,TRAIL sens C8,HSP90 refold inh,PPC1 cytotox
CC(Oc1cccc(Cl)c1)C(=O)Nc1cc(=O)n(C)c(=O)n1C (stereo unspecified),-10,1.1,2,-15,-1,-3
COc1cccc(-n2cnnc2SC(C)C(=O)NC2CCCC2)c1 (stereo unspecified),x,x,x,-7,x,x
Cc1ccc(OCc2cn3cccnc3n2)cc1,33,0.7,14,13,3,x
O=C(N/N=C/c1ccc(Br)s1)c1ccco1,x,x,5,24,-1,x
COc1cc(OC)c(C(=O)NCC(c2cccs2)N(C)C)cc1OC (stereo unspecified),-4,1,5,-9,4,x
CCn1cc(-c2cc(C(=O)O)c3ccccc3n2)cn1,83*,0.2,51*,62*,0,55*
CCCCCCCC(=O)OCC(O)CO (stereo unspecified),-5,1.1,15,-1,0,x
CC(C)CO/C(=N/S(=O)(=O)c1ccccc1)c1ccccc1,-10,1.1,-13,-2,4,11
COc1ccc2cc3cc(C(=O)N4CCN(C5CCCCC5)CC4)oc3nc2c1,x,x,x,12,3,x
Cc1ccc(C)c(OCCC(=O)OCC(=O)Nc2cccc(S(=O)(=O)N3CCCC3)c2)c1,x,x,x,2,x,x
CN(C)S(=O)(=O)c1cccc(-c2nnc3n2CCCCC3)c1,x,x,8,0,-1,x
CN(C)C(=O)C1C2NC(=S)N(c3ccccc3)C1(C)Oc1ccccc12 (stereo unspecified),-4,1,22,-14,-5,x
COc1ccc(S(=O)(=O)Nc2ccc(O)c3ccccc23)cc1,-1,1,16,19,2,4
Cc1ccc(/C=N/NC(=O)c2ccco2)cc1,x,x,19,44,3,x
Cc1cnc(NC(=O)c2cc3ccccc3o2)s1,89*,0.1,51*,36,38*,54*
CCOc1ccc(S(=O)(=O)N2CCOCC2)cc1NC(=O)CCOc1ccc(C(C)(C)C)cc1,x,x,x,3,x,x
COc1ccc(CN(C)C[C@@H]2OCc3cnnn3CCCC(=O)N([C@H](C)CO)C[C@H]2C)cc1,x,x,x,-6,x,x
O=c1ccnc(SCCc2ccccc2)[nH]1,x,x,x,-9,6,x
Cc1c(C(=O)Nc2ccccc2C(=O)N2CCOCC2)cccc1[N+](=O)[O-],-2,1,-1,-5,-3,x
CN(C)/C=C/C(=O)c1ccc2noc(-c3cccc(F)c3)c2c1,x,x,x,-7,2,x
NS(=O)(=O)c1cccc(NC(=O)c2cc(=O)c3ccccc3o2)c1,x,x,x,8,-5,x
CCc1ccc(C(=O)Nc2nnn(CC)n2)cc1,87*,0.1,63*,66*,9,57*

# Source: PubChem (several laboratories)
